# Apaf-1 inh: human Apaf-1 inhibition; inhibition, % at 20 µM; O14727; reconstituted apoptosome caspase-3 activity, DEVD-Rh110 fluorescence; AID 489030; hit rate 0.71% among 330,000; active = inhibition of at least 40% at 20 µM;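 note: plate controls were DMSO wells for no effect and DEVD-CHO caspase inhibitor wells for full effect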
#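 Material: cell-free apoptosome with Apaf-1, procaspase-3 and caspase-9; Buffer or medium: Hepes pH 7.5 with detergent and BSA; Reagent: cytochrome c trigger plus (Z-DEVD)2-Rh110 caspase-3 substrate; Times: compound with Apaf-1, dATP, procaspase-3 30 min, then 50 min reaction, room temperature; Technique: Rh110 fluorescence intensity.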
# PAD4 inh: inhibitors of human PAD4 | AID 485272 | recombinant PAD4, RCA probe fluorescence polarization | inhibition, % at 6.36 µM | Q9UM07 | hit rate 0.41% among 330,000;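 active = percent inhibition above a cutoff equal to the mean of all tested compounds plus 3 SD, cut at about 15% in these data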;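 note: 0% = PAD4 with RCA probe and DMSO and 100% = probe without PAD4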
# GSTO1 counter: GSTO1 inhibition, counter-screen for RBBP9 inhibitors; P78417; inhibition, % at 5.96 µM; recombinant GSTO1, activity-based probe fluorescence polarization; hit rate 1.1% among 300,000;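 active = inhibition above the campaign mean inhibition plus 3 SD, cut at about 35% in these data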;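 note: 0% = GSTO1-1 with DMSO and 100% = wells lacking GSTO1-1 enzyme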
# Target sequence (P78417 whole entry, looked up): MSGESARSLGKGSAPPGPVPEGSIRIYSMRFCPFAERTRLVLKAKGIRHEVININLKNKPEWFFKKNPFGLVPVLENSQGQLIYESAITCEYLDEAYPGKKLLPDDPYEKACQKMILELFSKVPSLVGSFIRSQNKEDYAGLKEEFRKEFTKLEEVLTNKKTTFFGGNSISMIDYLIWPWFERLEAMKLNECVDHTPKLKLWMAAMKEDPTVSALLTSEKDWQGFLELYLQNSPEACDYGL
# TDP2 absorb: TDP2 (human) inhibition, absorbance primary screen | O95551 | recombinant TDP2, T5PNP hydrolysis, p-nitrophenol absorbance 415 nm | inhibition, % at 12.8 µM | hit rate 0.34% among 370,000 | AID 720702;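 active = inhibition above the mean of all tested compounds plus 3 SD, set per campaign, cut at about 25% in these data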;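 note: 0% = DMSO with enzyme and 100% = buffer with substrate but no TDP2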
# Target sequence (O95551 whole entry, looked up): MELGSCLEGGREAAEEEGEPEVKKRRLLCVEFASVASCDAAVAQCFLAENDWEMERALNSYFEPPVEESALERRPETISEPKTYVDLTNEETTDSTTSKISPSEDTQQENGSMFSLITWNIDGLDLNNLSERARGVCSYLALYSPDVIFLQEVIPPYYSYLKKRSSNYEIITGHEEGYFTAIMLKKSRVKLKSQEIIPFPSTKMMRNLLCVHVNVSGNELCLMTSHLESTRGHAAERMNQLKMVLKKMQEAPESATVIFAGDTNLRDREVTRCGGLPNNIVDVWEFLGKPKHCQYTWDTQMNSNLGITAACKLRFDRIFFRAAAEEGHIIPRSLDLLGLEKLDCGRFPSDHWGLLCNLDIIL
#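 System – recombinant human TDP2 · Amount – 120 nM TDP2 per well · Buffer or medium – Mg2+-containing Tris-HCl buffer, pH 7.5 · Reagent – T5PNP substrate, 5 mM · Dosing – 12.8 µM single point, 1% DMSO · Incubation – 2 h at 37 °C · Measured by – epi absorbance · Read-out basis – percent inhibition · Benchmarks – high control without enzyme, low control DMSO plus TDP2 · Repeats – singlicate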
# CTSL1 counter: counter-screen for PFM18AAP inhibitors: inhibitors of F. hepatica cathepsin L1 | recombinant F. hepatica cathepsin L1, Z-Leu-Arg-MCA fluorescence | inhibition, % at 5.96 µM | hit rate 0.49% among 300,000;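 active = inhibition above the mean of all tested compounds plus 3 SD, set per screening campaign, cut at about 17% in these data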;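 note: 0% = plate median of test compound wells and 100% = 1 µM Z-Phe-Ala-diazomethylketone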
# GSTO1 confirm: GSTO1 (human) inhibition, confirmation; shares compounds with GSTO1 counter; recombinant GSTO1, probe fluorescence polarization; inhibition, % at 5.96 µM; hit rate 54% among 2,400;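 active = inhibition above the primary screen's cutoff, its mean inhibition plus 3 SD, cut at about 35% in these data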;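 note: loss of polarization as inhibitors block binding of rhodamine sulfonate ester activity probe; 0% = GSTO1 with DMSO and 100% = wells lacking GSTO1 enzyme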
# PAD4 FP conf: confirmation of human PAD4 inhibitors; inhibition, % at 6.36 µM; recombinant PAD4, RCA probe fluorescence polarization; shares compounds with PAD4 inh; hit rate 28% among 1,200; AID 488796;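 active = mean inhibition across replicates above the hit cutoff set by the earlier primary screen, cut at about 15% in these data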;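 note: inhibitors block active-site labeling by the probe so polarization falls; 0% = PAD4 with probe and DMSO and 100% = probe without PAD4 enzyme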
# Apaf-1 inh conf2: Apaf-1 inhibition, single-dose confirmed. shares compounds with Apaf-1 inh. reconstituted apoptosome, caspase-3 DEVD-Rh110 fluorescence. inhibition, % at 20 µM. hit rate 25% among 1,800. AID 504614;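 active = mean inhibition of at least 40% at 20 µM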;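 note: plate controls were DMSO wells for no effect and DEVD-CHO caspase inhibitor control wells for full effect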
# Rh110 interf inh: counter-screen for Apaf-1 inhibitors: fluorescence interference. shares compounds with Apaf-1 inh. Rh110 fluorescence interference, quenched caspase reaction. activation (fluorescence interference), % at 20 µM. 1,800 tested, under 10 active. AID 504615;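 active = signal rise of 40% or more at 20 µM, treated as a fluorescence artifact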
# Apaf1 inh interf: counter-screen for Apaf-1 inhibitors: fluorescence interference, dose response; shares compounds with Apaf-1 inh; fluorescence interference counterscreen, Apaf-1 assay format; 460 tested, under 10 active; IC50, µM; call rule not given here
# TDP2 confirm: human TDP2 inhibition, confirmation | recombinant human TDP2, absorbance read-out | shares compounds with TDP2 absorb | inhibition, % at 12.8 µM | AID 743263 | hit rate 22% among 1,100; in the data active = inhibition above about 25%;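 note: 0% = vehicle with enzyme and 100% = no enzyme buffer only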
# Active calls of the source: *; / = not tested or not shown. In the library only some 1.8% were active in any assay of this set; here they are far more common.
SMILES,Apaf-1 inh,PAD4 inh,GSTO1 counter,TDP2 absorb,CTSL1 counter,GSTO1 confirm,PAD4 FP conf,Apaf-1 inh conf2,Rh110 interf inh,TDP2 confirm,others
CCN(CC)CCOc1ccc(Br)cc1,-17,-4,2,4,-5,/,/,/,/,/,
COc1ccc(/C=C2/C(=O)N(c3ccccc3)N=C2C)cc1Br,87*,43*,58*,70*,0,19,/,/,/,27*,
CC(C)c1ccc(S(=O)(=O)c2cc3cc(Br)ccc3oc2=O)cc1,-2,2,-3,8,4,/,/,/,/,/,
O=[N+]([O-])c1cc([N+](=O)[O-])c2nonc2c1Nc1ccc(O)cc1,74*,55*,65*,25*,1,53*,8,13,-2,7,
CC(C)C[C@@H](CCCc1ccccc1)CCC(=O)N(c1ccccc1)c1ccccc1,/,/,/,3,/,/,/,/,/,/,
O=c1cc(-c2ccc(F)cc2)[nH][nH]1,50*,59*,41*,55*,-1,7,-3,2,-8,8,
CC(=O)N1CCn2c3c(c(=O)c4cc(C)ccc42)CCC31 (stereo not given),73*,46*,73*,34*,24*,57*,-3,17,-1,50*,
O=C1C(Nc2cccc(O)c2)=C(N2CCCCC2)C(=O)c2ccccc21,88*,18*,79*,51*,86*,63*,13,91*,0,52*,Apaf1 inh interf=>100
COc1ccc(C(=O)N2CCC[C@@H]2C(=O)N2CCC[C@@H]2C(=O)NCc2ccccc2)cc1F,/,/,/,8,/,/,/,/,/,/,
CCCOc1nccc2c1n(C)c(=O)n2C,/,/,/,-5,/,/,/,/,/,/,
O=C(NCC1COCCO1)C1CCN(S(=O)(=O)c2cccc3ccccc23)CC1 (stereo not given),/,/,/,-2,/,/,/,/,/,/,
CN(C)c1ccc(N/C=C/C(=O)C(C)(C)C)cc1,53*,18*,83*,55*,-2,13,-9,-3,-3,-4,
COc1ccc(C(c2c(C)[nH]n(-c3ccccc3)c2=O)c2c(C)[nH]n(-c3ccccc3)c2=O)cc1OC,97*,69*,69*,88*,-3,22,0,25,-4,39*,
CC(NC(=O)Nc1ccc(O)cc1)(C(F)(F)F)C(F)(F)F,8,64*,44*,28*,-4,2,-1,/,/,19,
CN1CCCCC(NC(=O)c2cccc(F)c2)C1=O (stereo not given),/,/,/,0,/,/,/,/,/,/,
COc1cccc(C2NC(=O)c3sc(=S)n(-c4ccccc4)c3N2)c1 (stereo not given),7,4,0,0,-4,/,/,/,/,/,
CC1=NN(c2ccc(N)cc2)C(=O)C1,53*,-5,50*,38*,-1,14,/,9,-6,19,
CCCN1CCCCC(NC(=O)c2ccc(Cl)cc2Cl)C1=O (stereo not given),/,/,/,3,/,/,/,/,/,/,
CCc1nc2ccc(C(=O)NCCc3ccco3)cc2nc1CC,5,-3,3,/,-3,/,/,/,/,/,
O=C1C(Nc2ccccc2)=C(N2CCCCC2)C(=O)c2ccccc21,93*,15*,62*,59*,50*,56*,-5,90*,-4,57*,Apaf1 inh interf=>100
CN(C1=C(N2CCCCC2)C(=O)c2ccccc2C1=O)c1ccccc1,27,16*,50*,35*,7,8,/,/,/,2,
O=C(O)CSc1cc(NS(=O)(=O)c2ccc(Br)cc2)c2ccccc2c1O,/,31*,90*,70*,-4,81*,-2,/,/,56*,
Cc1cccc(CN2[C@@H](C)[C@H](c3ccccc3)Oc3cc(Br)ccc3S2(=O)=O)c1,/,/,/,3,/,/,/,/,/,/,
COc1ccc(-c2cc(=O)[nH][nH]2)cc1OC,77*,65*,66*,87*,5,3,-7,13,-6,17,
c1coc(-c2nc(-c3ccco3)c(-c3ccco3)nc2-c2ccco2)c1,63*,45*,80*,50*,2,37*,/,/,/,3,
SMILES,Apaf-1 inh,PAD4 inh,GSTO1 counter,TDP2 absorb,CTSL1 counter,GSTO1 confirm,PAD4 FP conf,Apaf-1 inh conf2,Rh110 interf inh,TDP2 confirm,others
COc1ccc(C2C(C#N)=C(N)Oc3c2c(-c2ccccc2)nn3-c2ccccc2)c(OC)c1OC (stereo not given),25,25*,47*,68*,1,16,3,/,/,7,
CC(C)(C)OC(=O)N1CCC(c2cc(=O)n3[nH]cc(C(=O)Nc4ccc(F)c(Cl)c4)c3n2)CC1,36,-2,-8,-17,0,/,/,/,/,/,
Cc1[nH][nH]c(=O)c1C(c1c(C)[nH][nH]c1=O)c1cn(Cc2ccc(Cl)c(Cl)c2)c2ccccc12,/,33*,66*,44*,10,56*,-6,/,/,27*,
CC1=NN(c2ccccc2)C(=O)C1,41*,45*,72*,66*,8,10,-3,15,5,8,
CC1=NN(c2ccccc2)C(=O)/C1=C/c1cccs1,90*,35*,55*,71*,-3,/,1,12,3,22,
COC(=O)[C@]12C[C@H](CC(=O)NCCCCc3ccccc3)C(=O)N(Cc3ccc4c(c3)OCO4)C1=C[C@H](C(C)C)O[C@@H]2C1CC1,/,/,/,-10,/,/,/,/,/,/,
COc1cccc(CNc2ccc(S(N)(=O)=O)cc2)c1OCc1ccccc1F,4,-3,-3,4,0,/,/,/,/,/,
Cc1ccc(-c2cc(-c3nnc(SCC(=O)Nc4nccs4)n3N)[nH]n2)cc1,/,/,/,0,/,/,/,/,/,/,
O=C(N1CCOCC1)N1CC[C@H]2[C@H](CCCN2Cc2ccccc2)C1,/,/,/,-5,/,/,/,/,/,/,
CC(=O)N1c2cc(S(=O)(=O)Nc3c(C)n(C)n(-c4ccccc4)c3=O)c(Br)cc2CC1C (stereo not given),/,/,/,4,/,/,/,/,/,/,
Cc1ccc(Cn2cc(CN3[C@H](CC(C)C)COc4cc(Br)ccc4S3(=O)=O)nn2)cc1,/,/,/,-12,/,/,/,/,/,/,
O=c1cc(-c2ccccc2)[nH][nH]1,2,35*,38*,59*,1,2,7,/,/,4,
CC1=NN(Cc2ccccc2)C(=O)C1,65*,71*,57*,58*,7,6,-5,1,-5,6,
